High-throughput results: PubChem, several laboratories
Hits are enriched below; roughly 1.7% of the tested compounds scored in any of these assays.
HNF4A DNA FP = change in binding of human HNF4A to DNA, primary screen, biochemical, fluorescence polarization, FITC-DNA; 1 h; activity change, % at 10 µM; actives 0.3% (n = 360,000); AID 1224865, 2016; in the data active = activity change above about 30%, passing the limit was not always enough
TPT1 inh = Candida albicans TPT1 enzyme inhibitors, primary screen, biochemical, fluorescence polarization; tRNA 2'-phosphotransferase TPT1 (Candida albicans SC5314); recombinant caTPT1, FP RNA substrate dephosphorylation; inhibition, % at 5 µM; actives 0.81% (n = 300,000); AID 1962, 2009;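 active = inhibition above the mean of all tested compounds plus 3 SD, set per screening campaign, cut at about 24% in these data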;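 also: plate controls were DMSO alone for no effect and ferristatin control at 100 nM for full effect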
IDE inh = human IDE inhibitors in live cells, primary screen, fluorescence polarization, HEK cells, FAbetaB substrate; inhibition, % at 5.59 µM; AID 434962, 2010; FAbetaB cleavage; actives 0.41% (n = 320,000);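 active = percent inhibition above the average of all tested compounds plus 3 SD, set per screening campaign, cut at about 16% in these data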;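 also: IDE supplied by intact live HEK cells; FP after avidin binding of uncleaved biotin substrate so inhibition keeps polarization high; 0% = DMSO wells and 100% = 60 µM reference IDE inhibitor Ii1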
IDE cell activ = human IDE activators in live cells, primary screen, fluorescence polarization, HEK cells, FAbeta-B substrate; Insulin-degrading enzyme (Homo sapiens), P14735; FAbeta-B cleavage; 0% vehicle, 100% cell-free pure enzyme wells; activation, % at 5.96 µM; actives 0.073% (n = 340,000); AID 493087, 2011;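 active = activation above the mean of all tested compounds plus 3 SD, set per screening campaign, cut at about 17% in these data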
Rpn11 block = Rpn11 (PSMD14) deubiquitinase inhibitors, primary screen, biochemical, fluorescence polarization, uHTS | inhibition, % at 20 µM | human 26S proteasome, Ub4-pepOG fluorescence polarization; 20S core pre-blocked with epoxomicin | AID 588493, 2011 | actives 0.59% (n = 360,000);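 active = inhibition at 20 µM, scaled to each plate's controls, above about 33%, limit read from the data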
CSN deneddyl inh = inhibitors of CSN-mediated cullin deneddylation, primary screen, biochemical, fluorescence polarization, uHTS; COP9 signalosome complex subunit 5 (Homo sapiens), Q92905; Purified CSN, SCF-Nedd8-OG deneddylation; inhibition, % at 12.5 µM; actives 0.38% (n = 360,000);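 active = pattern-corrected inhibition above about 35%, with an unprinted fluorescence ratio check between 0.5 and 1.5, limit read from the data, passing the limit was not always enough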;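 also: 0% = enzyme with substrate and 100% = substrate without enzyme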
Target sequence (Q92905 whole entry, looked up, one chain of several): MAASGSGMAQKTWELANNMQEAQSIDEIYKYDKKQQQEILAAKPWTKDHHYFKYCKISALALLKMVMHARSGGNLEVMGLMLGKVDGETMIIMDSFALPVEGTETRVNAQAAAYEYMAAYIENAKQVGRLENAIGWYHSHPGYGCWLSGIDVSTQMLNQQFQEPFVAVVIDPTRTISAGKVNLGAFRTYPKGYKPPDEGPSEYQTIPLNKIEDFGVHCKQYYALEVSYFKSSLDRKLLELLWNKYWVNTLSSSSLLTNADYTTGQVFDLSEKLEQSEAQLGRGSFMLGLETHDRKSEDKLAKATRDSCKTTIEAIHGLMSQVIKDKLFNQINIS
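Assay system: Purified human Csn5 enzyme expressed in HEK293T cells | Amount: Enzyme 0.24 nM | Measured by: Fluorescence polarization readout | Medium: Tris/NaCl/DTT buffer, pH 7.5 | Compound dosing: One concentration, 12.5 µM, 0.25% DMSO | Times: 90 min incubation of compound, enzyme and substrate at room temperature | Control set: no-enzyme wells high, enzyme-with-substrate wells low | Read-out: % inhibition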
caTPT1 confirm = Candida albicans TPT1 inhibitors, confirmation, biochemical, fluorescence polarization, triplicate; shares compounds with TPT1 inh; actives 74% (n = 2,400); AID 2149, 2009; recombinant caTPT1, RNase T1 coupled; inhibition, % at 5 µM;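 active = inhibition above the primary screen limit, the mean inhibition of all tested compounds plus 3 SD, cut at about 25% in these data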
RNase T1 inh = RNase T1 inhibitors, counter-screen for TPT1 inhibitor project, biochemical, fluorescence polarization; inhibition, % at 5 µM; actives 83% (n = 2,400); AID 2153, 2009; RNase T1 cleavage, 1536-well; shares compounds with TPT1 inh;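 active = inhibition above the solvent-only control well mean plus 3 SD, limit set per screening run, cut at about 23% in these data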;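 also: plate controls were DMSO wells with enzyme for no effect and wells without RNase T1 for full effect; inhibitors block cleavage so intact labeled substrate keeps polarization high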
Target sequence (P00651 whole entry, looked up): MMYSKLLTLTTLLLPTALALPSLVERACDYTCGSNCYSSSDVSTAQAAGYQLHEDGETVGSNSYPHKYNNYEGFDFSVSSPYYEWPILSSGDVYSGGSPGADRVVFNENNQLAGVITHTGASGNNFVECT
IDE cell inh cf = human IDE inhibitors in live cells, confirmation, fluorescence polarization, HEK cells, FAbetaB substrate; actives 51% (n = 1,200); inhibition, % at 5.59 µM; FAbetaB cleavage; shares compounds with IDE inh;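 active = mean inhibition across triplicate wells above the cutoff set by the earlier primary insulin-degrading enzyme screen, cut at about 16% in these data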;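 also: 0% = DMSO wells and 100% = 60 µM reference IDE inhibitor Ii1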
HEK cytotox = cytotoxicity in HEK cells, cytotoxicity control for IDE inhibitor project, cell-based, luminescence; shares compounds with IDE inh; HEK293 cytotoxicity, ATP luminescence; inhibition, % at 5.59 µM; actives 28% (n = 1,200); in the data active = inhibition above about 22%;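 also: 0% = vehicle wells and 100% = reference cytotoxic drug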
Rpn11 inh conf = Rpn11 (PSMD14) deubiquitinase inhibitors, confirmation, biochemical, fluorescence polarization, single concentration | AID 602318, 2012 | purified human 26S proteasome, Ub4-pepOG fluorescence polarization; proteasome pretreated with epoxomicin | shares compounds with Rpn11 block | inhibition, % at 20 µM | actives 29% (n = 1,900)
MMP-2 inh = MMP-2 enzyme inhibition, confirmation, counter-screen for RPN11 inhibitor project, biochemical, fluorescence, single concentration. actives 4% (n = 1,900). shares compounds with Rpn11 block. recombinant MMP-2, FRET peptide cleavage fluorescence. inhibition, % at 20 µM;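 also: human MMP-2 activated beforehand with APMA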
Thrombin inh = bovine thrombin protease inhibition, confirmation, counter-screen for Rpn11 inhibitor project, biochemical, fluorescence polarization, single concentration; shares compounds with Rpn11 block; bovine thrombin cleavage of Ub4-pepOG; inhibition, % at 20 µM; actives 13% (n = 1,900); AID 602333, 2012;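 active = mean inhibition at least 40% at 20 µM, or signal 3 deviations below plate average, so some actives read negative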;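 also: plate controls were thrombin with DMSO for no effect and buffer wells lacking thrombin for full effect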
* = called active by the depositor. Rule as the data show it, unless noted: active = inhibition above about 40%; inactive = the rest.

Screening CC(Sc1nnc(C2CC2)n1Cc1ccccc1)C(=O)N1CCNC1=O (stereo not given) returned HNF4A DNA FP -1, IDE inh -1, IDE cell activ 0, Rpn11 block 6 and CSN deneddyl inh -2.
`COC(=O)c1ccc(N2NC(=O)/C(=C/c3cc(OC)c(O)c(OC)c3)C2=O)cc1` gave HNF4A DNA FP -1, TPT1 inh 103*, IDE inh 11, IDE cell activ -8, Rpn11 block 54*, CSN deneddyl inh 21, caTPT1 confirm 99*, RNase T1 inh 121*, Rpn11 inh conf 62*, MMP-2 inh -23 and Thrombin inh 5.
`Cc1nnc(SCC2=C(C(=O)O)N3C(=O)C(NC(=O)COc4ccccc4)C3SC2)s1` (stereo not given) gave HNF4A DNA FP -1, IDE cell activ 4, Rpn11 block 1 and CSN deneddyl inh 5.
`CC(=O)Oc1ccc(C2=Cc3ccc(OC(C)=O)cc3OC2C)cc1` (stereo not given) gave HNF4A DNA FP 0, IDE cell activ -3, Rpn11 block -2 and CSN deneddyl inh -2.
Screening O=C(N/N=C/c1c(O)ccc2ccccc12)c1[nH]ncc1Br returned HNF4A DNA FP 23, TPT1 inh 32*, IDE inh 13, IDE cell activ -21, Rpn11 block 80*, CSN deneddyl inh 29, caTPT1 confirm 64*, RNase T1 inh 63*, Rpn11 inh conf 67*, MMP-2 inh -19 and Thrombin inh 23.
Screening COC(=O)c1sc2nc(CSc3ccc(Br)cc3)[nH]c(=O)c2c1C returned HNF4A DNA FP 12, TPT1 inh 35*, IDE inh 8, IDE cell activ -1, Rpn11 block 76*, CSN deneddyl inh 5, caTPT1 confirm 26*, RNase T1 inh 36*, Rpn11 inh conf 50*, MMP-2 inh -20 and Thrombin inh -2.
For Cc1ccc(-n2c(N)c(C(=O)Nc3c(C)n(C)n(-c4ccccc4)c3=O)c3nc4ccccc4nc32)cc1C the results were TPT1 inh -3 and IDE inh 1.
`O=C(Nc1ccc(F)cc1F)NC1CCCCCCC1` gave HNF4A DNA FP 2, IDE cell activ -5, Rpn11 block 8 and CSN deneddyl inh 2.
For COc1cc(OCc2ccc(C)cc2)ccc1CNC[C@H]1O[C@@H](n2cnc(C(N)=O)n2)[C@H](O)[C@@H]1O the results were HNF4A DNA FP -3, IDE cell activ 2, Rpn11 block 0 and CSN deneddyl inh -3.
`COc1ccc(C2=NN(c3nc(-c4ccccc4)c(CC(=O)O)s3)C(c3ccco3)C2)cc1` (stereo not given) gave HNF4A DNA FP 19, TPT1 inh 60*, IDE inh 9, IDE cell activ 1, Rpn11 block 69*, CSN deneddyl inh 43*, caTPT1 confirm 37*, RNase T1 inh 49*, Rpn11 inh conf 25, MMP-2 inh 24 and Thrombin inh 17.
For CC[n+]1c(/C=C/Nc2ccccc2)oc2ccc(OC)cc21 the results were HNF4A DNA FP 30, TPT1 inh 86*, IDE inh 7, IDE cell activ -5, Rpn11 block 57*, CSN deneddyl inh 12, caTPT1 confirm 95*, RNase T1 inh 101*, Rpn11 inh conf 45*, MMP-2 inh -26 and Thrombin inh 32.
For CCN(CCO)c1ccc(N=Nc2cc(C)[nH]n2)cc1 the results were HNF4A DNA FP 47*, TPT1 inh 25*, IDE inh -1, IDE cell activ 0, Rpn11 block 70*, CSN deneddyl inh 17, caTPT1 confirm 34*, RNase T1 inh 42*, Rpn11 inh conf 42*, MMP-2 inh -13 and Thrombin inh 36.
For CCN1C[C@@H]2[C@@H]3C(=O)N(C)C(=O)[C@@H]3[C@](Cc3ccccc3)(C(=O)OC)N2C1=NCc1ccccc1 the results were HNF4A DNA FP 3, IDE cell activ 2, Rpn11 block -6 and CSN deneddyl inh 0.
